# Bioassay records: PubChem BioAssay, Johns Hopkins Ion Channel Center
# TRPC4 potent = TRPC4 (mouse) allosteric potentiation; HEK293 TRPC4beta/mu-opioid, DAMGO EC20, Fluo-4 Ca2+ flux; active compounds read high; hit rate 0.42% among 310,000; B-score at 10 µM;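 active = B-score of calcium response area above 5 SD of library B-scores, with initial fluorescence ratio within 5 SD of library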
# Target sequence (Q9QUQ5 whole entry, looked up): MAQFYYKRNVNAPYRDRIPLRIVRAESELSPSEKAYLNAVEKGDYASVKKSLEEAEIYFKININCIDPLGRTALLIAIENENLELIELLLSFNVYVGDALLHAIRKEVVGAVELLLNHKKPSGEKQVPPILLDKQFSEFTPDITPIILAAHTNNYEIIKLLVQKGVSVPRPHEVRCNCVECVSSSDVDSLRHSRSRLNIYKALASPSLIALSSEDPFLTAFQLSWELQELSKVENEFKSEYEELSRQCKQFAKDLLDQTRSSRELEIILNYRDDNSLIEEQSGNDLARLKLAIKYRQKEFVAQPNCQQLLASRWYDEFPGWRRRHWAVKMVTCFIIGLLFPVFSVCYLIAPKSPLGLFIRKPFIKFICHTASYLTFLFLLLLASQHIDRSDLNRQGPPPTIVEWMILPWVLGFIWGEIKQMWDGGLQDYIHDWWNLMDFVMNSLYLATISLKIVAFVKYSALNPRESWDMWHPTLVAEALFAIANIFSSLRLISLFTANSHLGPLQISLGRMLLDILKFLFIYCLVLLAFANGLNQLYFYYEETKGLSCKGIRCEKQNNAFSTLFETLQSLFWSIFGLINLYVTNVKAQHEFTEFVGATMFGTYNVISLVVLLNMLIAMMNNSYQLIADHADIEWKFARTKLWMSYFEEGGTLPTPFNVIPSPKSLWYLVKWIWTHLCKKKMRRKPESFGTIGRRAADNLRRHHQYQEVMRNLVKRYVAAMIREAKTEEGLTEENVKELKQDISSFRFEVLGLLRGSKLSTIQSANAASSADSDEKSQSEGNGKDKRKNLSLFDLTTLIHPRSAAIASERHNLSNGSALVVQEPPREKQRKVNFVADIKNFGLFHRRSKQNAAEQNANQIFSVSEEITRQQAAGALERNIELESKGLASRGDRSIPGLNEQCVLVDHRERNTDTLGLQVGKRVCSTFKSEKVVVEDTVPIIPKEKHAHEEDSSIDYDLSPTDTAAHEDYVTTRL
# TRPC4 agonist = TRPC4 (mouse) channel activation; HEK293 TRPC4beta/mu-opioid, Fluo4 calcium fluorescence; active compounds read high; B-score at 10 µM; AID 2237; hit rate 0.49% among 310,000;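 active = B-score above 5 SD of library B-scores, and initial fluorescence ratio not above library mean plus 5 SD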;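 note: positive B-score marks a calcium rise read as TRPC4 activation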
#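 Incubation: 45 min room-temperature Fluo4 loading, 110 s read / System: HEK293 cells stably co-expressing mouse TRPC4beta and mu-opioid receptor / Signal: Fluo4 fluorescence, kinetic / Control set: buffer (low) and maximal DAMGO (high) / Measure: integrated baseline-normalised fluorescence ratio, converted to per-well B score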
# TRPC6 activator = activators of mouse TRPC6 channel | Q61143 | HEK293-TRPC6 membrane potential dye fluorescence; active compounds read high | B-score at 10 µM | AID 2550 | hit rate 0.13% among 310,000;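 active = B-score of the integrated fluorescence ratio above library mean plus 3 SD, and starting fluorescence ratio within library mean plus 5 SD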;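 note: higher score means more depolarization so channel activation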
# TRPC4 block = TRPC4 (mouse) channel inhibition. Q9QUQ5. HEK293 TRPC4beta/mu-opioid, DAMGO-evoked Fluo4 calcium flux; active compounds read low. B-score at 10 µM. hit rate 0.39% among 300,000;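 active = B-score over 3 SD under the library average, no early fluorescence shift, positive overall ratio signal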
#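 Assay system: HEK293 cells with stable TRPC4beta plus mu-opioid receptor expression; Probe or stimulus: DAMGO in two steps, submaximal then maximal; Dosing: single-point compound dosing; Measured by: Fluo4 calcium-dye fluorescence, kinetic read; Read-out basis: B score from integrated Fluo4 fluorescence ratio.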
# TRPC6 inh = inhibitors of mouse TRPC6 channel; HEK293-TRPC6, membrane potential dye, ACh-evoked depolarization; active compounds read low; hit rate 1.1% among 310,000; B-score at 10 µM; Q61143;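 active = B-score under library mean minus 3 SD, initial fluorescence not abnormally high, positive integrated signal ratio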;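 note: B-score derived from integrated fluorescence ratio over the kinetic read; more negative B-score means stronger inhibition of depolarization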
# TRPC4 spec 2 = second selectivity test of TRPC6 inhibitors: effect on mouse TRPC4; shares compounds with TRPC6 inh; HEK293 TRPC4/MOR, membrane potential dye fluorescence; channel activated by saturating DAMGO dose; inhibition, % at 10 µM; hit rate 42% among 920; AID 2776;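 active = compounds whose fluorescence signal differed from control wells by over 3 SD, either direction, in both duplicate plates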
# TRPC4 spec = selectivity of TRPC6 inhibitors: effect on mouse TRPC4. shares compounds with TRPC6 inh. HEK293 TRPC4/mu-opioid, membrane potential fluorescence. activity change, negative = inhibition, % at 10 µM. hit rate 61% among 920;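 active = rise or fall in signal beyond 3 SD of buffer-only wells in both replicate plates, either sign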;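 note: integrated kinetic ratio of fluorescence range over baseline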
# HEK293 MPD ctr 2-1 = parental HEK293 nonspecific activity of TRPC6 inhibitors, second screen. shares compounds with TRPC6 inh. parental HEK293 membrane potential dye fluorescence; maximal acetylcholine challenge after compound addition. signal change vs control, % at 10 µM. hit rate 31% among 920;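 active = membrane potential signal moving either way by over 3 SD of the maximum-effect control, in both duplicate plates, meaning non-specific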
# HEK293 MPD ctr-1 = counter-screen for TRPC6 inhibitors: effect in parental HEK293 cells | AID 2780 | parental HEK293 membrane potential dye fluorescence | shares compounds with TRPC6 inh | membrane potential signal change, % at 10 µM | hit rate 60% among 920;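 active = membrane potential signal shifting up or down by more than 3 SD of buffer-only wells, on both duplicate plates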
# HEK293 MPD ctr-2 = checks TRPC6 modulator effects in parental HEK293 cells. hit rate 51% among 2,400. shares compounds with TRPC6 inh. AID 488924. membrane potential signal change, % at 10 µM. membrane potential dye fluorescence;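 active = membrane potential signal moves up or down beyond 5 SD from buffer-only wells, on both duplicate plates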
# HEK293 MPD ctr 2-2 = second counter-screen for TRPC6 modulators: effect in parental HEK293 cells | shares compounds with TRPC6 inh | membrane potential dye fluorescence; after compound, maximal acetylcholine stimulation | inhibition, % at 10 µM | hit rate 14% among 2,400 | AID 488926;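 active = membrane potential signal drops by more than 5 SD from the mean control signal, in both duplicate plates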
# TRPC4 ctr mod = mouse TRPC4 off-target activity of TRPC6 modulators; hit rate 69% among 2,400; HEK293 TRPC4/mu-opioid, membrane potential fluorescence; percent change from control (negative = decrease, positive = increase), % at 10 µM; shares compounds with TRPC6 inh;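 active = membrane potential signal moved up or down beyond 5 SD of buffer control wells, in both duplicate plates, actives on both sides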
# TRPC4/MOR inh 2 = second check of whether TRPC6 modulators also affect mouse TRPC4 | HEK293 TRPC4/mu-opioid, membrane potential dye fluorescence; stimulated with maximal-effect DAMGO | shares compounds with TRPC6 inh | inhibition, % at 10 µM | hit rate 55% among 2,400;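 active = drop in membrane potential signal beyond 5 SD of the control wells in both duplicate plates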;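 note: TRPC4 counter screen for TRPC6 hits run under conditions tuned for TRPC6 not TRPC4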
# TRPC6 block conf = confirmation of mouse TRPC6 inhibitors; AID 488960; inhibition, % at 10 µM; HEK293-TRPC6, membrane potential dye, ACh-evoked depolarization; shares compounds with TRPC6 inh; hit rate 43% among 3,300;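 active = fluorescence ratio falls more than 5 SD below the full-stimulation control mean, in both duplicate runs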;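 note: integrated fluorescence ratio of peak minus minimum over baseline after agonist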
# TRPC6 act confirm = mouse TRPC6 activator confirmation | activation, % at 10 µM | shares compounds with TRPC6 inh | hit rate 11% among 2,800 | HEK293-TRPC6 membrane potential dye fluorescence, FDSS;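 active = ratio signal rise beyond 5 SD above unstimulated control wells' mean, seen in both duplicate runs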
# A number is an active result; 0 = inactive; - = not tested or not shown; + = active, no number. Hits are enriched below; roughly 2.3% of the tested compounds scored in any of these assays.
SMILES,TRPC4 potent,TRPC4 agonist,TRPC6 activator,TRPC4 block,TRPC6 inh,TRPC4 spec 2,TRPC4 spec,HEK293 MPD ctr 2-1,HEK293 MPD ctr-1,HEK293 MPD ctr-2,HEK293 MPD ctr 2-2,TRPC4 ctr mod,TRPC4/MOR inh 2,TRPC6 block conf,TRPC6 act confirm
CN(C)CCCn1c2c(c(SCC(=O)Nc3cccc4ccccc34)nc1=O)CCCC2,0,0,0,0,-5.3,-,-,-,-,0,0,0,46%,0,0
O=C1/C(=C\c2cc(Cl)c(O)c(Cl)c2)SC(=S)N1Cc1ccccc1,35,97,152,0,0,-,-,-,-,+,0,538%,0,0,594%
N=c1c(C(=O)NC2CCCCC2)cc2c(=O)n3ccccc3nc2n1Cc1cccnc1,0,0,0,0,-5.49,-,-,-,-,-84.5%,0,-23.5%,30.5%,36.5%,0
NS(=O)(=O)c1ccc(NCc2ccccc2OCc2ccc(F)cc2)cc1,0,0,0,0,0,-,-,-,-,-,-,-,-,-,-
Cc1cc(N(CCO)CCO)ccc1N=Nc1cc(F)ccc1F,0,0,0,0,-7,62%,-22%,0,-454%,-,-,-,-,63%,0
N=c1c(C(=O)NCc2ccc(F)cc2)cc2c(=O)n3ccccc3nc2n1Cc1cccnc1,0,0,0,0,-5.8,-,-,-,-,0,0,-34%,0,52%,0
N#CC(C#N)=Cc1ccc(OC(=O)c2ccccn2)cc1,0,0,0,0,0,-,-,-,-,-,-,-,-,-,-
Cc1cc(C)n(-c2ccc(C(F)(F)F)cc2[N+](=O)[O-])n1,0,0,0,0,-5.3,-,-,-,-,0,0,9.5%,0,0,0
CC(C)n1c(=NC(=O)c2ccco2)c(C#N)cc2c(=O)n3ccccc3cc21,0,0,0,0,-6.12,-,-,-,-,-86.5%,0,-24.5%,0,0,0
Cc1cc(C)cc(OCC(=O)N/N=C\c2cn(C)nc2C)c1,0,0,0,0,0,-,-,-,-,-,-,-,-,-,-
COc1cc(/C=C2\C(C)=C(C#N)c3nc(N)c(C#N)c(C)c32)ccc1OCC(=O)O,0,0,0,0,0,-,-,-,-,-,-,-,-,-,-
N#C/C(=C\c1c(N2CCCCC2)nc2ccccn2c1=O)S(=O)(=O)c1ccccc1,0,0,0,0,-5.27,-,-,-,-,0,0,-14.5%,48.0%,0,0
CCOC(=O)N1CCC(c2cc(=O)n3[nH]cc(C(=O)OC)c3n2)CC1,0,0,0,0,0,-,-,-,-,-,-,-,-,-,-
O=[N+]([O-])c1ccc(Cl)c(/C=N/N2CCN(Cc3ccc(Cl)cc3)CC2)c1,0,0,0,0,0,-,-,-,-,-,-,-,-,-,-
CCCCCc1ccc(-c2cn(CCc3c[nH]c4ccccc34)nn2)cc1,0,0,0,0,0,-,-,-,-,-,-,-,-,-,-
CCN(CCn1cccn1)C(=O)c1cc(COc2ccc(F)cc2Cl)on1,0,0,0,0,0,-,-,-,-,-,-,-,-,-,-
